Measurements from different studies.
Protocols differ between the studies behind these lines.
Target: Serine/threonine-protein kinase pim-1 (PIM1, Homo sapiens, UniProt P11309)

Structure (SMILES)	effect on	action	method	concentration	quantity	value
Nc1nc(Nc2ccccc2)sc1C(=O)c1c(F)cccc1F	enzyme activity	inhibitor		10 µM	remaining activity	79%
COc1cc(Nc2cnc(C#N)c(O[C@H](C)CN(C)C)n2)ncc1-c1cnn(C)c1	enzyme activity	inhibitor	radiometric	10 µM	remaining activity	22%
O=C(Nc1ccc(Oc2ccc(F)cc2)cc1)N1CCc2ncccc2[C@H]1c1ccc(F)cc1	cell-free assay		competition with immobilised ligand	1 µM	remaining binding	99%
O=S(=O)(Nc1cc(Sc2ncn[nH]2)c(O)c2ccccc12)c1ccc(-c2ccccc2)cc1	enzyme activity	inhibitor		1 µM	remaining activity	≥ 75%
COc1cc2ncnc(Nc3ccc(Oc4ccccc4)c(C)c3C)c2cc1OC	enzyme activity	inhibitor		1 µM	inhibition	5%
Cn1cc(Cl)c2c(Oc3c(F)cc(Nc4cc(Cl)nc(N)n4)cc3F)ccnc21	cell-free assay		competition with immobilised ligand	0.1 µM	remaining binding	100%
COc1cc(Cl)c(C(=O)N[C@@H](CN[C@H]2CC[C@@H](N)CC2)Cc2ccc(C#N)cc2)cc1-c1ccc(CN[C@H](C)c2ccc(C)cc2)o1	enzyme activity	inhibitor		1 µM	remaining activity	110%
COc1cc2ncnc(Nc3ccc(F)c(Cl)c3)c2cc1OCCCN1CCOCC1	cell-free assay			0.5 µM	remaining signal	86.4%
Oc1cccc(-c2nc(N3CCOCC3)c3oc4ncccc4c3n2)c1	enzyme activity	inhibitor		10 µM	remaining activity	72%
COc1cc(/C=C/C(=O)CC(=O)/C=C/c2ccc(O)c(OC)c2)ccc1O	enzyme activity	inhibitor		1 µM	activity vs control	46%
Nc1ncnc2occ(-c3ccc(NC(=O)Nc4cc(C(F)(F)F)ccc4F)cc3)c12	cell-free assay	inhibitor		20 µM	remaining signal	55%
CS(=O)(=O)N1CCCC(NC(=O)[C@H](CCC2CCCCC2)NC(=O)c2ccc(CNc3ncnc4c3nnn4-c3ccccc3)cc2)C1 (stereo partly drawn)	cell-free assay		competition with immobilised ligand	0.1 µM	remaining binding	95%
CS(=O)(=O)Nc1cccc(-c2csc(NC(=O)CSc3nc4nccnc4c(=O)n3CCc3ccccc3)n2)c1	enzyme activity	inhibitor		10 µM	inhibition	0%
FC(F)c1nc2ccccc2n1-c1nc(N2CCOCC2)nc(N2CCOCC2)n1	enzyme activity	inhibitor		10 µM	remaining activity	97%
Cc1cc(NC(=O)c2cccc3cc(-c4cccc5[nH]nc(N)c45)ccc23)ccc1F	enzyme activity	inhibitor		0.1 µM	activity vs control	108%
CCN(CC)c1ccc(C2=NNC(=O)CC2C)cc1[N+](=O)[O-] (stereo not drawn)	enzyme activity	inhibitor		10 µM	remaining activity	82%
CN(C)C1CCN(CC#Cc2nn(C3CCCC3)c3nc(NCc4ccccc4)ncc23)C1 (stereo not drawn)	enzyme activity	inhibitor	FRET	1 µM	inhibition	2%

Structure (SMILES)	effect on	action	method	concentration	quantity	value
CNc1cccc2cc(C(=O)Nc3ccc(C(=O)O)cc3)c(=O)[nH]c12	enzyme activity	inhibitor		10 µM	inhibition	2.6%
FC(F)(F)Oc1cccc(-c2cnc3ccc(-c4ccncc4)nn23)c1	enzyme activity	inhibitor	radiometric	5 µM	activity vs control	47%
O=C(Nc1cnn(-c2csc(C(=O)NC3COC3)c2)c1)Nc1ccccc1Cl	enzyme activity	inhibitor		5 µM	remaining activity	64.6%
O=C1NC(=O)c2cc(Nc3ccc(F)cc3)c(Nc3ccc(F)cc3)cc21	cell-free assay			0.5 µM	remaining signal	81.8%
CC(C)(C)C(=O)c1sc(NC2CCCCC2)nc1N	enzyme activity	inhibitor		10 µM	remaining activity	90%
CNC(=O)c1cc(Oc2ccc(NC(=O)Nc3ccc(Cl)c(C(F)(F)F)c3)cc2)ccn1	enzyme activity	inhibitor		10 µM	inhibition	5%
CNCc1ccccc1-c1csc([C@H](C)Nc2nc(C)nc3cc(OC)c(OC)cc23)c1	cell-free assay		competition with immobilised ligand	1 µM	remaining binding	100%
Cn1c2c(c3ccc(Cl)c(Cl)c31)C(C#N)C1(CCNCC1)NC2=O (racemic)	thermal stability		DSF	10 µM	ΔTm	> 8 °C
O=C(Nc1cccnn1)N1CC(C/C=C/c2cncc(Oc3ccc(C(F)(F)F)cn3)n2)C1	cell-free assay		competition with immobilised ligand	1 µM	remaining binding	91%
COc1cc(Nc2c(C#N)cnc3cc(OCCCN4CCN(C)CC4)c(OC)cc23)c(Cl)cc1Cl	cell-free assay			0.5 µM	remaining signal	99.2%
O=C(N1CCS(=O)(=O)CC1)N1C[C@H](c2ccc(OC(F)(F)F)cc2)C[C@H](c2nc(C3CC3)no2)C1	cell-free assay		competition with immobilised ligand	1 µM	remaining binding	100%
Cc1ccc(Nc2nccc(N(C)c3ccc4c(C)n(C)nc4c3)n2)cc1S(N)(=O)=O	enzyme activity	inhibitor		0.3 µM	inhibition	-1%
COCCOc1nc(-c2ccc(Cl)nc2)nc2c1CN(C(=O)c1ncn3ccccc13)CC2	cell-free assay		competition with immobilised ligand	0.1 µM	remaining binding	100%
CC(C)(C)c1nc2c(s1)c1nc(N)ncc1c1ccc(NS(=O)(=O)c3c(F)cccc3F)c(F)c12	enzyme activity	inhibitor	radiometric	1 µM	remaining activity	108%
CC(=O)Nc1c(C(C)=O)c(=O)n(C)c2nc(-c3ccc(Cl)cc3Cl)c(-c3ccc(Cl)cc3)cc12	cell-free assay		competition with immobilised ligand	1 µM	remaining binding	100%
CCN(CC)CCNC(=O)c1c(C)[nH]c(/C=C2\C(=O)Nc3ccc(F)cc32)c1C	cell-free assay			0.5 µM	remaining signal	94.4%
